Results: ChEMBL document CHEMBL1123290, “Synthesis, antimalarial activity, and quantitative structure-activity relationships of tebuquine and a series of related 5-[(7-chloro-4-quinolinyl)amino]-3-[(alkylamino)methyl] [1,1'-biphenyl]-2-ols and N omega-oxides” (1986)

Tests used:
Type in all cases: functional
[1] = system: Plasmodium berghei; assay: Antimalarial activity as 60-day survivors in Plasmodium berghei infected mice (Mus musculus) after single 160mg/kg subcutaneous dose 72 hr post infection
Summary of the method: (§1)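 Mice were infected with a normal drug-sensitive Plasmodium berghei strain. At 72 h postinfection each received one subcutaneous dose of compound dissolved or suspended in peanut oil, in five-mouse groups per dose. The read-out was the number of mice alive at 60 days postinfection, which were scored as cured.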

[2] = system: Mus musculus; assay: Antimalarial activity, administered as a single subcutaneous dose of 640 mg/kg, 72 hrs post infection measured as number of mice (Mus musculus) surviving at 60 days post infection; summary of the method: as §1
[3] = system: Plasmodium berghei; assay: Change in mean survival time of Plasmodium berghei infected mice (Mus musculus) after 5 mg/kg subcutaneous dose
[4] = system: Plasmodium berghei; assay: Antimalarial activity in primary screen
[5] = system: Plasmodium berghei; assay: Change in mean survival time of Plasmodium berghei infected mice (Mus musculus) on 1.25 mg/kg subcutaneous dose
[6] = system: Plasmodium berghei; assay: Antimalarial activity as 60-day survivors in infected mice (Mus musculus) after single 320mg/kg subcutaneous dose 72 hr post infection; summary of the method: as §1
[7] = system: Plasmodium berghei; assay: Change in mean survival time in control (average 6.2 days) versus treated mice (Mus musculus) after 80 mg/kg subcutaneous dose
[8] = system: Mus musculus; assay: Antimalarial activity, administered as a single subcutaneous dose of 80 mg/kg, 72 hrs post infection measured as number of mice (Mus musculus) surviving at 60 days post infection; summary of the method: as §1
[9] = system: Plasmodium berghei; assay: Change in mean survival time for control (average 6.2 days) versus treated mice (Mus musculus) after 160 mg/kg subcutaneous dose
[10] = system: Plasmodium berghei; assay: Change in mean survival time for control (average 6.2 days) versus treated mice (Mus musculus) after 20 mg/kg subcutaneous dose
[11] = system: Plasmodium berghei; assay: (§2) Change in mean survival time for control (average 6.2 days) versus treated mice (Mus musculus) 72 hrs after […] subcutaneous dose
[12] = system: Plasmodium berghei; assay: Difference in mean survival time of Plasmodium berghei infected mice (Mus musculus) after 10 mg/kg subcutaneous dose
[13] = system: Plasmodium berghei; assay: Change in mean survival time for control (average 6.2 days) versus treated mice (Mus musculus) after 40 mg/kg subcutaneous dose
[14] = system: Plasmodium berghei; assay: Change in mean survival time of Plasmodium berghei infected mice (Mus musculus) after […] subcutaneous dose
[15] = system: Plasmodium berghei; assay: Change in mean survival time for control (average 6.2 days) versus treated mice (Mus musculus) after 320 mg/kg subcutaneous dose
[16] = system: Mus musculus; assay: Antimalarial activity, administered as a single subcutaneous dose of 40 mg/kg, 72 hrs post infection measured as number of mice (Mus musculus) surviving at 60 days post infection; summary of the method: as §1
[17] = system: Plasmodium berghei; assay: Antimalarial activity as 60-day survivors in infected mice (Mus musculus) after single 20 mg/kg subcutaneous dose 72hr post infection; summary of the method: as §1
[18] = system: Plasmodium berghei; assay: as §2; remark: listed apart in the source

Row | Structure (SMILES) | No. of mice cured [1] | No. of mice cured [2] | Delta MST [3] [days] | ED30 [4] [mg/kg] | Delta MST [5] [days] | No. of mice cured [6] | Delta MST [7] [days] | No. of mice cured [8] | Delta MST [9] | Delta MST [10] [days] | Delta MST [11] [days] | Delta MST [12] [days] | Delta MST [13] [days] | Delta MST [14] [days] | Delta MST [15] [days] | No. of mice cured [16] | No. of mice cured [17] | Delta MST [18] [days]
1 | CCN(CC)Cc1cc(Nc2cc[n+]([O-])c3cc(Cl)ccc23)cc(-c2ccc(SC)cc2)c1O | 1 | 2 | 1.5 | 158 | 0.1 | 4 | 9.4 | 1 | 19.9 days | 6.5 | 27.3 | 2.1 | 10.3 | 0.5 | 18.6 | – | – | –
2 | CCN(CC)Cc1cc(Nc2cc[n+]([O-])c3cc(Cl)ccc23)cc(-c2ccc(OC)cc2)c1O | – | 2 | – | 423 | 0.1 | 1 | 9.1 | – | 7.3 | 3.7 | 15 | 1.1 | 7.3 | -0.1 | 8.2 | – | – | –
3 | CCN(CC)Cc1cc(Nc2cc[n+]([O-])c3cc(Cl)ccc23)cc(-c2ccc(Cl)c(Cl)c2)c1O | 2 | 5 | 0.7 | 36.6 | -0.1 | 5 | 25.7 | 2 | 29.1 days | 12 | – | 5.9 | 21.2 | -0.1 | – | 1 | – | –
4 | CCN(CC)Cc1cc(Nc2cc[n+]([O-])c3cc(Cl)ccc23)cc(-c2ccncc2)c1O | – | 3 | – | 330 | – | 2 | 8.3 | – | 10.7 days | 3.3 | 21.9 | – | 5.7 | – | 12.6 | – | – | –
5 | [O-][n+]1ccc(Nc2cc(CN3CCCC3)c(O)c(-c3ccc(Cl)c(Cl)c3)c2)c2ccc(Cl)cc21 | 3 | 5 | 0.7 | – | -0.1 | 5 | 25.4 | 2 | 24.4 days | 7.9 | – | 2.3 | 10.7 | -0.1 | – | – | – | –
6 | CCN(CC)Cc1cc(Nc2cc[n+]([O-])c3cc(Cl)ccc23)cc(-c2ccccn2)c1O | – | 1 | – | 550 | – | 1 | 1 | – | 3 days | 0.4 | 9.1 | – | 0 | – | 5.1 | – | – | –
7 | CCN(CC)Cc1cc(Nc2cc[n+]([O-])c3cc(Cl)ccc23)cc(-c2ccc(C)cc2)c1O | – | – | – | – | – | – | 4.3 | – | 5.1 days | – | 10.5 | – | 0.5 | – | 15.7 | – | 1.3 | –
8 | CCN(CC)Cc1cc(Nc2cc[n+]([O-])c3cc(Cl)ccc23)cc(-c2ccc(OC)c(OC)c2)c1O | – | 2 | – | 204 | – | 3 | 5 | – | 11.4 | 2.4 | 11.1 | – | 5.4 | – | 12.4 | – | – | –
9 | CCN(CC)Cc1cc(Nc2cc[n+]([O-])c3cc(Cl)ccc23)cc(-c2ccccc2C(F)(F)F)c1O | 4 | 5 | 0.7 | 56.1 | 0.5 | 5 | 24.7 | – | 24.7 days | 7.7 | – | 4.1 | 15.5 | 0.1 | – | – | – | –
10 | CCN(CC)Cc1cc(Nc2cc[n+]([O-])c3cc(Cl)ccc23)cc(-c2ccccc2F)c1O | 3 | 4 | 1.5 | 48.4 | -0.1 | 2 | 15.6 | – | 20.1 days | 12.2 | 35.6 | 6.1 | 17.1 | -0.1 | 31.9 | 1 | – | –
11 | CCN(CC)Cc1cc(Nc2cc[n+]([O-])c3cc(Cl)ccc23)cc(-c2ccccc2)c1O | 5 | 3 | 5.1 | 26.3 | 0.3 | 3 | 19.9 | 2 | – | 17.4 | 23.9 | 7.7 | 29.6 | 0.3 | 24.9 | – | – | –
12 | CCN(CC)Cc1cc(Nc2cc[n+]([O-])c3cc(Cl)ccc23)cc(-c2ccccc2Cl)c1O | 3 | 5 | 6.4 | 27.4 | -0.2 | 3 | 34.9 | 2 | 33.4 days | 19.2 | – | 8 | 25.8 | -0.2 | 41.9 | 1 | – | –
13 | CCN(CC)Cc1cc(Nc2cc[n+]([O-])c3cc(Cl)ccc23)cc(-c2ccc(F)cc2)c1O | 5 | – | 5.1 | 19.7 | 0.5 | 4 | 23.6 | 4 | – | 14.1 | 15 | 10.5 | 21.7 | 2.1 | 8.6 | 2 | – | –
14 | CCN(CC)Cc1cc(Nc2cc[n+]([O-])c3cc(Cl)ccc23)cc(-c2cccc(Cl)c2)c1O | 4 | 3 | 2.1 | 27.4 | 0.3 | 4 | 25.6 | 2 | 28.9 days | 16.5 | 16.4 | 9.7 | 25.9 | 0.7 | 21.9 | 2 | – | –
15 | CCN(CC)Cc1cc(Nc2cc[n+]([O-])c3cc(Cl)ccc23)cc(-c2ccccc2OC)c1O | 2 | 1 | – | 170 | – | 1 | 8.7 | – | 8.9 days | 0.7 | 27.2 | – | 6.9 | – | 36.2 | – | – | –
16 | CC(C)(C)NCc1cc(Nc2cc[n+]([O-])c3cc(Cl)ccc23)cc(-c2ccc(Cl)c(Cl)c2)c1O | 1 | 2 | 0.5 | – | -0.3 | 3 | 23.2 | 1 | 25.9 days | 5.9 | – | 2.9 | 8.9 | -0.1 | 25.9 | – | – | –
17 | CCN(CC)Cc1cc(Nc2cc[n+]([O-])c3cc(Cl)ccc23)cc(-c2cccc(F)c2)c1O | 3 | 1 | 4.5 | 33.7 | -0.1 | 3 | 22.6 | 2 | 29.6 days | 27.2 | 14.8 | – | 22.8 | 0.5 | 24.1 | – | – | –
18 | CCCCN(CCCC)Cc1cc(Nc2cc[n+]([O-])c3cc(Cl)ccc23)cc(-c2ccc(Cl)cc2)c1O | – | 1 | 0.4 | – | 0.4 | – | 8 | – | 12 | 3.2 | 31.7 | -0.2 | 2.2 | -0.2 | 21.2 | – | – | 0.4
